ChEMBL document CHEMBL5625186, “Synthesis, cytotoxicity, antioxidant activity and molecular modeling of new NSAIDs-EBS derivatives” (Eur J Med Chem, 2023)
Activity calls are given as the source filed them. No cut-off for these calls is given here.

Legend:
[1] = test system: MCF7; assay: Cytotoxicity against human MCF7 cells measured after 24 to 72 hrs by MTT assay; format: functional, cell-based
How it was run: (§1)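 Cells were grown in RPMI 1640 with 10% FBS and penicillin/streptomycin at 37 °C, 5% CO2. They were seeded at 1×10^4 cells/well and allowed to attach for 24 h. Compounds at various concentrations were then applied for 24, 48 or 72 h (DMSO below 1.25%). MTT (5.0 mg/mL) was added 3 h before the end, formazan was dissolved in DMSO and OD was read at 570 nm. Doxorubicin served as reference. Data are mean ± SD, n=3.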

[2] = molecular target: T1, Thioredoxin reductase 1, cytoplasmic (Rattus norvegicus, UniProt O89049); assay: Inhibition of rat TrxR1 using DTNB as substrate preincubated for 15 mins followed by substrate addition and measured for 20 mins by colorimetric method
T1 sequence (O89049 whole entry): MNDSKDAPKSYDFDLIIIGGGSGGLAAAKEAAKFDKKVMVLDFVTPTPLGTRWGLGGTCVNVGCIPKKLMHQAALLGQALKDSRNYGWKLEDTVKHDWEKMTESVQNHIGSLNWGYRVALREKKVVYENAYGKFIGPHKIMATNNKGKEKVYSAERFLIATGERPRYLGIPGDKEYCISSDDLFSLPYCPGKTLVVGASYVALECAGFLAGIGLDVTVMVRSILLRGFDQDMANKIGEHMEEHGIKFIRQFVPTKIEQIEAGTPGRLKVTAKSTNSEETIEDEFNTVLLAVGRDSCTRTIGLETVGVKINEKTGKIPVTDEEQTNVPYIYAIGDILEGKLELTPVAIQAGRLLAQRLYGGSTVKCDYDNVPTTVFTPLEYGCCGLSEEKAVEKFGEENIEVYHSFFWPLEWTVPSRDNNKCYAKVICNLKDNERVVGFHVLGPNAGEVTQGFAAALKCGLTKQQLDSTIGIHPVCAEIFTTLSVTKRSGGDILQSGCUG
How it was run: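 Rat TrxR1 (5 nM) was used in 100 mM potassium phosphate pH 7.0 with 1 mM EDTA, 0.1 mg/ml BSA and 0.2 mM NADPH. […] DTNB was then added and the A412 increase was monitored for 20 min.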

[3] = test system: BGC-823; assay: Cytotoxicity against human BGC-823 cells measured after 24 to 72 hrs by MTT assay; format: functional, cell-based; how it was run: as §1
[4] = test system: A549; assay: Cytotoxicity against human A549 cells measured after 24 to 72 hrs by MTT assay; format: functional, cell-based; how it was run: as §1
[5] = test system: DNA; assay: Induction of bleomycin-dependent DNA (unknown origin) damage assessed as absorbance at 0.1 mg/ml measured after 1 hr; format: nucleic-acid assay
How it was run: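 The bleomycin-iron/DNA mixture was incubated at 37 °C for 1 h and stopped with 0.1 M EDTA. Colour was developed with 1% TBA plus 25% HCl at 80 °C for 30 min. After ice cooling, DNA damage was read as the increase in absorbance at 532 nm. L-ascorbic acid served as the positive control.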

[6] = test system: SW480; assay: Cytotoxicity against human SW480 cells measured after 24 to 72 hrs by MTT assay; format: functional, cell-based; how it was run: as §1
[7] = Antioxidant activity assessed as DPPH radical scavenging activity incubated for 30 mins under dark condition relative to control; format: functional; design: concentration or dose not given beside the values
How it was run: (§2)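 Compounds at a range of concentrations were mixed with DPPH solution and kept 30 min in the dark. Absorbance was read at 517 nm. % activity = [(control A − sample A)/control A] × 100. Vitamin C and ebselen served as positive controls and DMSO as the negative control. Fold is expressed relative to vitamin C (set as 1). Values are mean ± SD of three independent experiments.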

[8] = Potency index, ratio of test compound to vitamin C antioxidant activity assessed as DPPH radical scavenging activity incubated for 30 mins under dark condition; format: functional; how it was run: as §2
[9] = Antioxidant activity assessed as glutathione peroxidase-like activity at 41 mM measured over 3 mins; format: functional
How it was run: (§3)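 GPx-like rate measured from GSH/glutathione reductase/NADPH coupling in 50 mM phosphate buffer with 0.1% Triton X-100. The compound was added from a 41 mM solution, and the reaction was started with H2O2 (0.8 mM). A340 was followed for 3 min and expressed as ΔA/min. Values were corrected for the H2O2 + GSH background, and for the compound's own absorbance if coloured. Ebselen (41 mM) served as reference.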

[10] = test system: HeLa; assay: Cytotoxicity against human HeLa cells measured after 24 to 72 hrs by MTT assay; format: functional, cell-based; how it was run: as §1
[11] = Antioxidant activity assessed as glutathione peroxidase-like activity at 41 mM measured over 3 mins relative to ebselen glutathione peroxidase-like activity; format: functional; how it was run: as §3

| Compound | IC50 [1] | EC50 [2] | IC50 [3] | IC50 [4] | Activity [5] | IC50 [6] | inhibition [7] | Ratio [8] | Activity [9] | IC50 [10] | fold change (FC) [11] |
| --- | --- | --- | --- | --- | --- | --- | --- | --- | --- | --- | --- |
| COc1ccc2c(c1)c(CC(=O)NCc1ccc(-n3[se]c4ccccc4c3=O)cc1)c(C)n2C(=O)c1ccc(Cl)cc1 | 11.3 µM | 15.7 µM | 9.2 µM | 10.3 µM | 101 | 7.5 µM | 78.7% | 0.8 | Active | 14.3 µM | – |
| COc1ccc2c(c1)c(CC(=O)NCCn1[se]c3ccccc3c1=O)c(C)n2C(=O)c1ccc(Cl)cc1 | 10.3 µM | 24.5 µM | 17.4 µM | 11.2 µM | 92.4 | 14.3 µM | 27.3% | 0.3 | Active | 13.6 µM | – |
| CC(C(=O)NCc1ccc(-n2[se]c3ccccc3c2=O)cc1)c1cccc(C(=O)c2ccccc2)c1 (centres undefined) | 8.4 µM | 19.6 µM | 11.2 µM | 13.2 µM | 85.3 | 12.5 µM | 31.3% | 0.3 | – | 9.2 µM | – |
| O=C(NCc1ccc(-n2[se]c3ccccc3c2=O)cc1)c1ccccc1Nc1cccc(C(F)(F)F)c1 | 14.2 µM | 11.5 µM | 8.4 µM | 12.7 µM | 56.1 | 13.7 µM | 51.5% | 0.5 | – | 7.5 µM | – |
| CC(C(=O)NCc1ccc(-n2[se]c3ccccc3c2=O)cc1)c1ccc(-c2ccccc2)c(F)c1 (centres undefined) | 11.3 µM | 11.2 µM | 6.5 µM | 12.3 µM | 57.3 | 8.3 µM | 58.2% | 0.6 | Active | 9.5 µM | – |
| CCC1(CC)OCCc2c1[nH]c1c(CC(=O)NCc3ccc(-n4[se]c5ccccc5c4=O)cc3)cccc21 | 8.8 µM | 17.1 µM | 9.8 µM | 9.8 µM | 97.4 | 12.3 µM | 52.1% | 0.5 | – | 12.6 µM | – |
| CC(C(=O)NCCn1[se]c2ccccc2c1=O)c1cccc(C(=O)c2ccccc2)c1 (centres undefined) | 10.3 µM | 23.6 µM | 13.6 µM | 15.6 µM | 87.6 | 14.6 µM | 33.3% | 0.3 | Active | 11.3 µM | – |
| O=C(NCCn1[se]c2ccccc2c1=O)c1ccccc1Nc1cccc(C(F)(F)F)c1 | 12.6 µM | 24.8 µM | 11.4 µM | 12.2 µM | 77.7 | 9.4 µM | 41.7% | 0.4 | Active | 15.2 µM | – |
| CC1=C(CC(=O)NCc2ccc(-n3[se]c4ccccc4c3=O)cc2)c2cc(F)ccc2/C1=C\c1ccc([S+](C)[O-])cc1 (centres undefined) | 7.4 µM | 10.4 µM | 9.5 µM | 8.3 µM | 72.4 | 9.8 µM | 42.9% | 0.4 | – | 8.4 µM | – |
| CC(=O)Oc1ccccc1C(=O)NCc1ccc(-n2[se]c3ccccc3c2=O)cc1 | 1.5 µM | 8.8 µM | 2.4 µM | 2.1 µM | 108 | 2.8 µM | 57.3% | 0.5 | Active | 1.7 µM | < 3 |
| CC(C)Cc1ccc(C(C)C(=O)O)cc1 (centres undefined) [IBUPROFEN] | > 50 µM | – | > 50 µM | > 50 µM | – | > 50 µM | – | – | – | > 50 µM | – |
| C=C(C(=O)NCCn1[se]c2ccccc2c1=O)c1ccc(CC(C)C)cc1 | 15.7 µM | 23.5 µM | 12.5 µM | 9.4 µM | 68.4 | 11.4 µM | 33.5% | 0.3 | Active | 10.6 µM | – |
| COc1ccc2cc(C(C)C(=O)NCc3ccc(-n4[se]c5ccccc5c4=O)cc3)ccc2c1 (centres undefined) | 13.8 µM | 14.6 µM | 13.5 µM | 11.4 µM | 82.8 | 7.4 µM | 68.6% | 0.7 | Active | 9.7 µM | – |
| CC(=O)Oc1ccccc1C(=O)O [ASPIRIN] | > 50 µM | – | > 50 µM | > 50 µM | – | > 50 µM | – | – | – | > 50 µM | – |
| CC(=O)Oc1ccccc1C(=O)NCCn1[se]c2ccccc2c1=O | 14.5 µM | 21.4 µM | 11.4 µM | 10.6 µM | 91.4 | 14.2 µM | 41.4% | 0.4 | Active | 12.7 µM | – |
| CC1=C(CC(=O)NCCn2[se]c3ccccc3c2=O)c2cc(F)ccc2/C1=C\c1ccc([S+](C)[O-])cc1 (centres undefined) | 14.4 µM | 27 µM | 16.6 µM | 13.3 µM | 68.4 | 10.4 µM | 29% | 0.3 | Active | 11.3 µM | – |
| CC(C(=O)NCCn1[se]c2ccccc2c1=O)c1ccc(-c2ccccc2)c(F)c1 (centres undefined) | 14.9 µM | 28.5 µM | 9.5 µM | 13.6 µM | 85.7 | 11.3 µM | 42.5% | 0.4 | Active | 10.4 µM | – |
| COc1cccc2c1C(=O)c1c(O)c3c(c(O)c1C2=O)C[C@@](O)(C(=O)CO)C[C@@H]3O[C@H]1C[C@H](N)[C@H](O)[C@H](C)O1 [DOXORUBICIN] | 12.8 µM | – | 9.8 µM | 9.4 µM | – | 12.4 µM | – | – | – | 11.5 µM | – |
| CC(C)Cc1ccc(C(C)C(=O)NCc2ccc(-n3[se]c4ccccc4c3=O)cc2)cc1 (centres undefined) | 12.4 µM | 17.2 µM | 7.5 µM | 8.1 µM | 106 | 10.4 µM | 42.6% | 0.4 | Active | 9.3 µM | – |
| Cc1cccc(Nc2ccccc2C(=O)NCc2ccc(-n3[se]c4ccccc4c3=O)cc2)c1C | 4.2 µM | 14.3 µM | 3.4 µM | 3.6 µM | 72.4 | 4.5 µM | 54.3% | 0.5 | Active | 3.8 µM | – |
| O=c1c2ccccc2[se]n1-c1ccccc1 [EBSELEN] | > 50 µM | – | > 50 µM | > 50 µM | – | > 50 µM | – | – | – | > 50 µM | – |
| O=C1O[C@H]([C@@H](O)CO)C(O)=C1O | – | – | – | – | 292 | – | 97.2% | – | – | – | – |
| COc1ccc2cc([C@H](C)C(=O)O)ccc2c1 [NAPROXEN] | > 50 µM | – | > 50 µM | > 50 µM | – | > 50 µM | – | – | – | > 50 µM | – |
| Cc1cccc(Nc2ccccc2C(=O)NCCn2[se]c3ccccc3c2=O)c1C | 5.3 µM | 26.6 µM | 6.5 µM | 5.2 µM | 72.4 | 7.2 µM | 37.4% | 0.4 | Active | 8.8 µM | – |
| COc1ccc2cc(C(C)C(=O)NCCn3[se]c4ccccc4c3=O)ccc2c1 (centres undefined) | 16.5 µM | 28.4 µM | 13.5 µM | 14.7 µM | 123 | 15.7 µM | 28.6% | 0.3 | Active | 8.8 µM | – |
